Reference: ChEMBL document CHEMBL1138406, “Bioactive pregnanes from Nerium oleander” (J Nat Prod, 2007)
Converted amounts (≈) assume the structure as drawn.

Columns and labels:
HepG2 = assay: Cytotoxicity against human HepG2 cells; type: cell-based
Outline: (§1)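 IC50 in µg/mL, taken as the mean of duplicate determinations.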

[1] = Cytotoxicity against human WI38 cells; type: cell-based; conditions: WI-38; outline: as §1
[2] = Effect on calcein accumulation in multidrug resistant human 2780 AD cells at 25 ug/mL relative to control; type: functional
Outline: (§2)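 Calcein (formed from calcein AM by cellular esterase) accumulated in multidrug-resistant ovarian cancer 2780 AD cells. Read in the presence of 0.25, 2.5 or 25 µg/mL test compound and expressed as % of control. Means of triplicate determinations.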

[3] = Effect on calcein accumulation in multidrug resistant human 2780 AD cells at 2.5 ug/mL relative to control; type: functional; outline: as §2
[4] = Effect on calcein accumulation in multidrug resistant human 2780 AD cells at 0.25 ug/mL relative to control; type: functional; outline: as §2
WI-38 VA13 = assay: Cytotoxicity against human VA13 cells; type: cell-based; outline: as §1
A549 [5] = assay: Inhibition of ICAM1 induction in human A549 cells; type: functional, cell-based
Outline: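 A549 cells pretreated 1 h with a range of test concentrations, then stimulated with IL-1α for 6 h. Surface ICAM-1 detected with primary and secondary antibodies plus enzyme substrate, absorbance at 415 nm. Triplicate cultures, IC50 derived.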

A549 [6] = assay: Cytotoxicity against human A549 cells by MTT assay; type: cell-based
Outline: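 A549 cells exposed to serial dilutions for 24 h. Viability (%) read by MTT and used to derive IC50. Triplicate cultures.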

[7] = Effect on calcein accumulation in multidrug resistant human 2780 AD cells at 2.5 ug/mL relative to verapamil; type: functional
[8] = Effect on calcein accumulation in multidrug resistant human 2780 AD cells at 0.25 ug/mL relative to verapamil; type: functional
[9] = Effect on calcein accumulation in multidrug resistant human 2780 AD cells at 25 ug/mL relative to verapamil; type: functional

| IC50 (A549 [5]) [µM] | Structure (SMILES) | IC50 (HepG2) [µg/mL] | IC50 [1] [µg/mL] | Activity [2] [%] | Activity [3] [%] | Activity [4] [%] | IC50 (WI-38 VA13) [µg/mL] | IC50 (A549 [6]) [µM] | IC50 (A549 [5]; read-out: IC50) [µM] | IC50 (A549 [6]; read-out: IC50) [µM] | Activity [7] [%] | Activity [8] [%] | Activity [9] [%] |
| --- | --- | --- | --- | --- | --- | --- | --- | --- | --- | --- | --- | --- | --- |
|  | C[C@]12C(=O)C[C@H]3[C@@H](C=CC4=CC(=O)CC[C@@]43C)[C@@H]1CC[C@@H]2C(=O)CO | 94.9 (≈ 277 µM) | 48.1 (≈ 140 µM) | 140 | 105 | 110 | 87.7 (≈ 256 µM) |  |  |  |  |  |  |
| > 100 | CC(=O)[C@]12O[C@H]1C[C@H]1[C@@H]3C=CC4=CC(=O)CC[C@]4(C)[C@H]3C[C@@H](O)[C@@]12C | 62.1 (≈ 181 µM) | 51.1 (≈ 149 µM) | 99 | 108 | 103 | 73.1 (≈ 213 µM) | > 100 |  |  |  |  |  |
|  | C[C@@H](O)[C@H]1CC[C@H]2[C@@H]3C=CC4=CC(=O)CC[C@]4(C)[C@H]3CC(=O)[C@]12C | 49.2 (≈ 150 µM) | 66.4 (≈ 202 µM) | 138 | 127 | 116 | 57.4 (≈ 175 µM) |  | > 300 | > 300 | 117 | 120 | 93 |
|  | CC(=O)C1=CC[C@H]2[C@@H]3C=CC4=CC(=O)CC[C@]4(C)[C@H]3C[C@@H](O)[C@]12C [NERIDIENONE A] | 2.5 (≈ 7.66 µM) | 4.9 (≈ 15 µM) | 107 | 92 | 109 | 0.68 (≈ 2.08 µM) |  | 7 | 53.1 |  |  |  |
|  | C[C@]12C(=O)C[C@H]3[C@@H](C=CC4=CC(=O)CC[C@@]43C)[C@@H]1CC[C@@H]2[C@H](O)CO [NERIDIENONE B] | > 100 | 73.5 (≈ 213 µM) | 148 | 154 | 110 | > 100 |  |  |  | 141 | 113 | 100 |
|  | COc1ccc(CCN(C)CCCC(C#N)(c2ccc(OC)c(OC)c2)C(C)C)cc1OC (stereo not given) [VERAPAMIL] |  |  | 148 | 109 | 97 |  |  |  |  |  |  |  |
